The target in assay [1] is Pol β binary complex (Pol β/sngDNA) (Rattus norvegicus, UniProt P06766). The format is binding. The settings on record: for ΔH of binding (ITC) / ΔS of binding (ITC): binding to Pol β binary complex, 23 °C. Put shortly:
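Binary complex formed with 20-mer single-nucleotide-gapped duplex DNA (DNA:protein ~1.5:1). Ligands were nonhydrolyzable α,β-imido dNTP analogues, titrated in matched buffer (50 mM HEPES, 100 mM NaCl, 5 mM MgCl₂, 2 mM DTT, pH 7.4) at 1000 rpm with 250 s between injections. Matching analogue: 0.2 mM into 0.013 mM complex. Mismatching analogue: 6 mM into 0.106 mM complex.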

Assay [2] deals with binary Pol β complex (Pol β/sngDNA) (Homo sapiens, UniProt P06746). Kind of assay: NMR lineshape analysis. The assay is classed as binding, rat. Put shortly: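 It was titrated with Mg²⁺-containing nonhydrolyzable matching (0–2:1) or mismatching (0.15–4.6:1) dNTP analogue, followed by ¹H–¹⁵N TROSY/HSQC. Resonances resolved in both dimensions throughout were fitted to a two-state model for koff and KD.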

For `Nc1ncnc2c1ncn2[C@H]1C[C@H](O)[C@@H](COP(=O)(O)NP(=O)(O)OP(=O)(O)O)O1` [dApNHpp, 2′-deoxyadenosine-5′[(α,β)-imido]triphosphate], the “fold weaker binding than the matching nucleotide” value in assay [1] (based upon ITC data) is “approximately 300 fold”. For the same compound, in assay [1], the “ΔH of binding (ITC)” value was 8.84 ± 2.2 kcal/mol and the “ΔS of binding (ITC)” value stood at 195 ± 32 J/mol−K. Further, the “fold greater koff than that measured for the matching nucleotide” value in assay [2] (NMR line shape data) is “approximately 50 fold”. The “kex of nucleotide binding/dissociation within the binding cavity” value in assay [2] (in the presence of 3.0 mM dApNHpp, estimated) was roughly 7000 s⁻¹.

On to `Nc1ccn([C@H]2C[C@H](O)[C@@H](COP(=O)(O)NP(=O)(O)OP(=O)(O)O)O2)c(=O)n1` [dCpNHpp, 2′-Deoxycytidine-5′-[(α,β)-imido]triphosphate], for which, in assay [1], the “ΔH of binding (ITC)” value is 22.2 ± 0.24 kcal/mol and the “ΔS of binding (ITC)” value worked out at 432 ± 5 J/mol−K. Also, the “koff (NMR lineshape analysis)” value in assay [2] (two-state model, global fit of nine residues, 23 °C) was 5.1 s⁻¹.

These data come from PMC8259413 (Biochemistry, 2015).
